Test system: not listed separately
Test: Solubility of the compound
Assay type: physicochemical
Settings: not given

Row | SMILES | solubility
1 | Cc1cc(C(=O)N[C@@H](CC(=O)N2CCCC[C@@H]2C)C(=O)N[C@@H](C)C(=O)NCc2ccc(F)cc2F)no1 | Soluble

Biological target: T1, Proteasome subunit beta type-8 (Homo sapiens, UniProt P28062)
T1 sequence (P28062 whole entry): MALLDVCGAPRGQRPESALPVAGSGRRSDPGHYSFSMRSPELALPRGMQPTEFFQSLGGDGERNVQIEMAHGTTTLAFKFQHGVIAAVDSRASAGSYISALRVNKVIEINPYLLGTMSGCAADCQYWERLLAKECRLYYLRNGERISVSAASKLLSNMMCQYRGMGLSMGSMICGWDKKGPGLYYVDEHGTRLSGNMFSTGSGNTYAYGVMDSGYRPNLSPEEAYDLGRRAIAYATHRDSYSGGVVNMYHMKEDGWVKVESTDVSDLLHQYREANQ
Test: Inhibition of human 20S proteasome subunit beta-5i using Ac-ANW-AMC as substrate and measured every 30 secs for 30 mins by microtiter plate assay
Settings: not given
Summary of the method: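 Human immunoproteasome (i-20S) run in HEPES pH 7.5 buffer with EDTA and BSA, substrate Ac-ANW-AMC at 15 µM, 25 °C. Inhibitor given as a three-fold dilution series, DMSO under 0.5% final. Fluorescence 340/460 nm followed every 30 s for 30 min. IC50 fitted from rates against log inhibitor concentration; triplicate, at least three independent experiments.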

Row | SMILES | IC50 [µM]
2 | Cc1cc(C(=O)N[C@@H](CC(=O)N2CCC[C@@H]2c2ccccc2)C(=O)N[C@@H](C)c2ncc(-c3ccccc3F)[nH]2)no1 | > 100
3 | Cc1cc(C(=O)N[C@@H](CC(=O)N2CCC[C@@H]2c2ccccc2)C(=O)N[C@@H](C)c2ncc(-c3ccc(F)cc3F)[nH]2)no1 | > 100
4 | Cc1cc(C(=O)N[C@@H](CC(=O)N2CCCC[C@@H]2C)C(=O)N[C@@H](C)C(=O)NCc2ccc(F)cc2F)no1 | 0.026
5 | Cc1cc(C(=O)N[C@@H](CC(=O)N2CCC[C@@H]2c2ccccc2)C(=O)N[C@@H](C)C(=O)NCc2ccc(F)cc2F)no1 | 7.89
6 | Cc1cc(C(=O)N[C@@H](CC(=O)N2CCC[C@@H]2c2ccccc2)C(=O)N[C@@H](C)c2ncc(-c3ccccc3)[nH]2)no1 | > 100
7 | Cc1cc(C(=O)N[C@@H](CC(=O)N2CCC[C@@H]2c2ccccc2)C(=O)N[C@@H](C)C(=O)NCc2c(F)cccc2F)no1 | 20.1
8 | COc1ccccc1CNC(=O)[C@H](C)NC(=O)[C@H](CC(=O)N1CCC[C@@H]1c1ccccc1)NC(=O)c1cc(C)on1 | > 100

Same assay, conditions: human, 0.5 h

Row | SMILES | inhibition (INH)
9 | Cc1cc(C(=O)N[C@@H](CC(=O)N2CCCC[C@@H]2C)C(=O)N[C@@H](C)C(=O)NCc2ccc(F)cc2F)no1 | Dose-dependent effect
10 | Cc1cc(C(=O)N[C@@H](CC(=O)N2CCC[C@@H]2c2ccccc2)C(=O)N[C@@H](C)C(=O)NCc2ccc(F)cc2F)no1 | Dose-dependent effect
11 | Cc1cc(C(=O)N[C@@H](CC(=O)N2CCC[C@@H]2c2ccccc2)C(=O)N[C@@H](C)C(=O)NCc2c(F)cccc2F)no1 | Dose-dependent effect
12 | COc1ccccc1CNC(=O)[C@H](C)NC(=O)[C@H](CC(=O)N1CCC[C@@H]1c1ccccc1)NC(=O)c1cc(C)on1 | Dose-dependent effect

Biological target: T2, Proteasome Macropain subunit MB1 (Homo sapiens, UniProt P28074)
T2 sequence (P28074 whole entry): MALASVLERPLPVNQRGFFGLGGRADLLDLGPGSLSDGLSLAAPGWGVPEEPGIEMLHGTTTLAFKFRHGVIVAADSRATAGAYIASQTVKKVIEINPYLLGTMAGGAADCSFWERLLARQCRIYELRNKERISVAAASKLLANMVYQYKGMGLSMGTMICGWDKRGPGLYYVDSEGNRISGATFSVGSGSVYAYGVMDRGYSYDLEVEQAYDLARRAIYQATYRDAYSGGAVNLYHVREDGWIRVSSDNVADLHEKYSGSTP
Test: Inhibition of human 20S proteasome beta-5c subunit using Suc-LLVY-AMC as substrate and measured every 30 secs for 30 mins by microtiter plate assay
Settings: not given
Summary of the method: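 Human constitutive 20S, purchased, 0.8 nM in the enzyme solution. Buffer: 20 mM HEPES pH 7.5, 0.5 mM EDTA, 0.1 mg/mL BSA, 0.02% SDS. Suc-LLVY-AMC at 25 µM final, 25 °C, three-fold inhibitor dilutions. Fluorescence 340/460 nm read every 30 s for 30 min. IC50 from a log-concentration rate fit against negative and positive controls; triplicate, at least three independent experiments.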

Row | SMILES | IC50 [µM]
13 | Cc1cc(C(=O)N[C@@H](CC(=O)N2CCC[C@@H]2c2ccccc2)C(=O)N[C@@H](C)c2ncc(-c3ccccc3F)[nH]2)no1 | > 100
14 | Cc1cc(C(=O)N[C@@H](CC(=O)N2CCC[C@@H]2c2ccccc2)C(=O)N[C@@H](C)c2ncc(-c3ccc(F)cc3F)[nH]2)no1 | > 100
15 | Cc1cc(C(=O)N[C@@H](CC(=O)N2CCCC[C@@H]2C)C(=O)N[C@@H](C)C(=O)NCc2ccc(F)cc2F)no1 | 1.41
16 | Cc1cc(C(=O)N[C@@H](CC(=O)N2CCC[C@@H]2c2ccccc2)C(=O)N[C@@H](C)C(=O)NCc2ccc(F)cc2F)no1 | > 100
17 | Cc1cc(C(=O)N[C@@H](CC(=O)N2CCC[C@@H]2c2ccccc2)C(=O)N[C@@H](C)c2ncc(-c3ccccc3)[nH]2)no1 | > 100
18 | Cc1cc(C(=O)N[C@@H](CC(=O)N2CCC[C@@H]2c2ccccc2)C(=O)N[C@@H](C)C(=O)NCc2c(F)cccc2F)no1 | > 100
19 | COc1ccccc1CNC(=O)[C@H](C)NC(=O)[C@H](CC(=O)N1CCC[C@@H]1c1ccccc1)NC(=O)c1cc(C)on1 | > 100

Same assay, conditions: human, 0.5 h

Row | SMILES | inhibition (INH)
20 | Cc1cc(C(=O)N[C@@H](CC(=O)N2CCCC[C@@H]2C)C(=O)N[C@@H](C)C(=O)NCc2ccc(F)cc2F)no1 | Dose-dependent effect
21 | Cc1cc(C(=O)N[C@@H](CC(=O)N2CCC[C@@H]2c2ccccc2)C(=O)N[C@@H](C)C(=O)NCc2ccc(F)cc2F)no1 | Dose-dependent effect
22 | Cc1cc(C(=O)N[C@@H](CC(=O)N2CCC[C@@H]2c2ccccc2)C(=O)N[C@@H](C)C(=O)NCc2c(F)cccc2F)no1 | Dose-dependent effect
23 | COc1ccccc1CNC(=O)[C@H](C)NC(=O)[C@H](CC(=O)N1CCC[C@@H]1c1ccccc1)NC(=O)c1cc(C)on1 | Dose-dependent effect
